In this experiment the target is Histamine H3 receptor (Rattus norvegicus, UniProt Q9QYN8). Description: In vitro antagonistic activity tested against Histamine H3 receptor on synaptosomes from rat cerebral cortex. The gist of the method:
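Preloaded 30 min with L-[3H]histidine (0.4 µM) at 37 °C in modified Krebs-Ringer. Washed, resuspended in 2 mM K+ medium, then depolarized 2 min with 2 or 30 mM K+ (final). […] Stopped by rapid centrifugation; liquid scintillation. Ki by Cheng-Prusoff; mean ± SEM, ≥3 determinations.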

Sequence of Histamine H3 receptor (Q9QYN8 whole entry): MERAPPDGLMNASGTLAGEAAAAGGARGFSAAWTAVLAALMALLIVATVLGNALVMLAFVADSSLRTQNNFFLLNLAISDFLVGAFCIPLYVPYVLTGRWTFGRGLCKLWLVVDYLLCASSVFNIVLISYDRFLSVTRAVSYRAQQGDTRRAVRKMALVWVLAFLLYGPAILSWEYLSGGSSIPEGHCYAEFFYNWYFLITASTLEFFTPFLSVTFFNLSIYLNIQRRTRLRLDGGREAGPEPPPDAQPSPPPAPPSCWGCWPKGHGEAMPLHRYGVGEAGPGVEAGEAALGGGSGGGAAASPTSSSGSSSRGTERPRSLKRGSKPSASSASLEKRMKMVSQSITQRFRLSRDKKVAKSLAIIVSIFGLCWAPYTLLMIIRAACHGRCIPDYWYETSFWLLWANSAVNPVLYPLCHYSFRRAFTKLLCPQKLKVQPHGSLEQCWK

Molecule `COc1ccc(CCC(=O)OCCCc2cnc[nH]2)cc1I` [3-(3-Iodo-4-methoxy-phenyl)-propionic acid 3-(1H-imidazol-4-yl)-propyl ester] displayed a Ki of 251 nM.
The figure for `O=C(CCc1ccc(I)cc1)OCCCc1cnc[nH]1` [3-(4-Iodo-phenyl)-propionic acid 3-(1H-imidazol-4-yl)-propyl ester] is 50 nM; for `Cc1ccc(C(=O)OCCCc2cnc[nH]2)cc1I` [3-Iodo-4-methyl-benzoic acid 3-(1H-imidazol-4-yl)-propyl ester] it is 31.6 nM; for `Nc1c(I)cc(C(=O)OCCCc2cnc[nH]2)cc1I` [4-Amino-3,5-diiodo-benzoic acid 3-(1H-imidazol-4-yl)-propyl ester] it is 158 nM.
`Ic1cccc(COCCCc2cnc[nH]2)c1` [4-[3-(3-Iodo-benzyloxy)-propyl]-1H-imidazole]: the affinity corresponds to a Ki of 6.31 nM.
The molecule `Ic1cccc(OCCCc2cnc[nH]2)c1` [4-[3-(3-Iodo-phenoxy)-propyl]-1H-imidazole] showed a Ki of 16 nM.
`Brc1ccc(COCCCc2cnc[nH]2)cc1` [4-[3-(4-Bromo-benzyloxy)-propyl]-1H-imidazole] came in with a Ki of 12.6 nM.
As to `Ic1ccc(OCCCc2cnc[nH]2)cc1` [4-[3-(4-Iodo-phenoxy)-propyl]-1H-imidazole], the affinity corresponds to a Ki of 19.9 nM. This Ki lies about 1.6-fold higher than the previous one.
`Ic1ccc(CCCOCCCc2cnc[nH]2)cc1` [4-{3-[3-(4-Iodo-phenyl)-propoxy]-propyl}-1H-imidazole] displayed a Ki of 31.6 nM.

These data come from BindingDB's records for doi:10.1021/jm9504767 (Freie Universität Berlin, 1996).
